STAT3 blocker = inhibitors of IL-6 induced STAT3 signaling; U3A cells, IL-6 STAT3-luciferase reporter, luminescence; host cell line lacks STAT1; inhibition, % at 5.5 µM; 190,000 compounds, 0.89% hits; AID 862;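 active = inhibition above the mean inhibition across all screened compounds plus 3 SD, cut at about 44% in these data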
Lipid droplet = modulators of hepatic lipid droplet formation; AML12 mouse hepatocytes, oleate lipid droplets, BODIPY imaging; 240,000 compounds, 0.4% hits; inhibition, % at 6.5 µM; AID 1656;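 active = lipid droplet intensity inhibited by at least 50%, with more than 500 cells counted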
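material = mouse AML12 hepatocyte cell line, fixed after treatment | also added = 100 µM oleic acid challenge | doses = compound at 6.5 µM only | schedule = overnight exposure | technique = Image-based BODIPY and DAPI two-channel analysis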
Platelet DG rel = modulates dense granule release in human platelets | human platelet-rich plasma, SFLLRN dense granule ATP release, luminescence | inhibition, %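 (compounds screened at 7.5 µM in platelet-rich plasma)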 | 300,000 compounds, 0.22% hits | AID 1663;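 active = mean replicate score, as percent of positive control, at or above 50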
PPC-1+TRAIL kill = PPC-1 cancer cell killing with TRAIL present | PPC-1 cells + TRAIL, ATPLite viability luminescence | cell killing (% activity), % at 4 µM or 5 µM | 220,000 compounds, 0.41% hits;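 active = cell killing above 50% in the first pass at 4 µM, then a duplicate retest at 5 µM averaging 50% or more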
STAT1 inh = STAT1 signaling inhibition; NIH 3T3 STAT1-luciferase reporter, IFN-gamma, luminescence; inhibition, % at 5.5 µM; 200,000 compounds, 0.35% hits;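 active = inhibition above a set limit, the mean inhibition across all tested compounds plus 3 SD, cut at about 34% in these data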
H9c2 TAG inh = reduces triacylglycerol accumulation in H9c2 cells; 230,000 compounds, 0.66% hits; inhibition, % at 12.5 µM; Nile Red lipid (TAG) fluorescence; cells loaded with 200 µM oleic acid;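 active = pattern-corrected inhibition of lipid staining of at least 50% with the nuclear-stain viability signal not falling by more than 50%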
Lipid drop inh = hepatic lipid droplet formation inhibition, confirmed; shares compounds with Lipid droplet; inhibition, % at 5.2 µM; 870 compounds, 65% hits; AML12 mouse hepatocytes, BODIPY lipid droplet imaging; droplets induced with 100 µM oleic acid;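 active = inhibition of lipid droplet metric at least 50%, with more than 300 cells in each of four replicates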
AML12 cytotox = counter-screen for cytotoxicity in AML12 mouse hepatocytes. DAPI nuclear morphology cytotoxicity imaging; active compounds read high; cells fed 100 µM oleate overnight. z-score at 5 µM. shares compounds with Lipid droplet. 870 compounds, 3% hits; in the data active = z-score above about 6.3;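 note: compound exposure lasted overnight at 37 °C before fixation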
AML12 tox ATP = AML12 hepatocyte cytotoxicity, confirmed | AML12 mouse hepatocyte viability, ATP luminescence; cells loaded with 100 µM oleic acid | 530 tested, under 10 active | cytotoxicity, % at 50 µM | shares compounds with Lipid droplet;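 active = cytotoxicity above 50% in each of four replicates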;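 note: compound exposure lasted overnight at 37 °C before the ATP read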
Numbers stand for hits. Hits are enriched below; roughly 1.5% of the tested compounds scored in any of these assays.

Cc1ccc(N2C(=O)c3ccccc3NC2(C(=O)O)c2ccccc2)cc1Cl (stereo unspecified) was read as Lipid droplet 50.4, Platelet DG rel inactive, Lipid drop inh inactive, AML12 cytotox inactive and AML12 tox ATP inactive.
Screening COC(=O)C1=C(C)N=c2s/c(=C3\C(=O)Nc4ccccc43)c(=O)n2C1c1ccccc1 (stereo unspecified) returned STAT3 blocker inactive, Lipid droplet 60, Platelet DG rel inactive, PPC-1+TRAIL kill inactive, STAT1 inh inactive, Lipid drop inh 56, AML12 cytotox inactive and AML12 tox ATP 69.
For Cc1cccc(C)c1NC(=O)NS(=O)(=O)c1ccccc1 the results were H9c2 TAG inh inactive.
Screening Cc1cccc2sc(NC(=O)CN(C)S(=O)(=O)c3cccs3)nc12 returned STAT3 blocker inactive, Lipid droplet 56.5, Platelet DG rel inactive, PPC-1+TRAIL kill inactive, STAT1 inh inactive, H9c2 TAG inh inactive, Lipid drop inh 95.2, AML12 cytotox inactive and AML12 tox ATP inactive.
For CCOC(=O)C1=C(C)n2c(s/c(=C3\C(=O)Nc4ccccc43)c2=O)=NC1c1ccc(OC)cc1 (stereo unspecified) the results were STAT3 blocker inactive, Lipid droplet 80, Platelet DG rel inactive, PPC-1+TRAIL kill inactive, STAT1 inh inactive, H9c2 TAG inh inactive, Lipid drop inh inactive and AML12 cytotox inactive.
`CCOc1ccc(NC(=O)CSc2nc3ccccc3nc2N2CCCC2)cc1` gave Lipid droplet 81.1, Platelet DG rel inactive, H9c2 TAG inh inactive, Lipid drop inh 106.3, AML12 cytotox inactive and AML12 tox ATP inactive.
CC(C)CC(N)c1csc(Nc2cc(Oc3ccccc3)ncn2)n1 (stereo unspecified) was read as H9c2 TAG inh inactive.
`CCN(CC(=O)Nc1ccc(C#N)cc1)CC(=O)Nc1ccc2c(c1)OCCO2` gave H9c2 TAG inh inactive.
COc1ccc(CNC(=O)C2(C)Cc3c(-c4cccc(NC(C)=O)c4)ccnc3O2)cc1OC (stereo unspecified) was read as H9c2 TAG inh inactive.
`CCn1cc(C(=O)N(C)c2ccc(OC)cc2)c2cc(OC)c(OC)cc2c1=O` gave Lipid droplet 68.4, Platelet DG rel inactive, Lipid drop inh inactive and AML12 cytotox inactive.
For COc1cccc(CNS(=O)(=O)c2ccc(S(=O)(=O)NC3CC3)cc2)c1 the results were Lipid droplet 80.5, Platelet DG rel inactive, Lipid drop inh 108.0, AML12 cytotox inactive and AML12 tox ATP inactive.
`O=C(CSc1nc2ccccc2[nH]1)N1c2ccccc2Sc2ccccc21` gave STAT3 blocker inactive, Lipid droplet inactive, Platelet DG rel inactive, PPC-1+TRAIL kill inactive and STAT1 inh inactive.
For O=C(Nc1nc(-c2ccccc2)cs1)C1CCCCN1S(=O)(=O)c1ccc(Cl)cc1 (stereo unspecified) the results were STAT3 blocker inactive, Lipid droplet 61.9, Platelet DG rel inactive, PPC-1+TRAIL kill inactive, STAT1 inh inactive, Lipid drop inh 91.0, AML12 cytotox inactive and AML12 tox ATP inactive.
Screening O=C(CCNC(=O)C1CCN(S(=O)(=O)c2ccccc2)CC1)NCc1ccc(Cl)cc1Cl returned Lipid droplet 56, Platelet DG rel inactive, Lipid drop inh 75, AML12 cytotox inactive and AML12 tox ATP inactive.
For O=C(NCCc1ccc(Cl)cc1)c1cccc(S(=O)(=O)N2CCCC2)c1 the results were H9c2 TAG inh inactive.
Screening CCOc1ccc(CCNC(=O)COC(=O)c2cccnc2OCC)cc1OCC returned STAT3 blocker inactive, Lipid droplet 98.0, Platelet DG rel inactive, PPC-1+TRAIL kill inactive, STAT1 inh inactive, Lipid drop inh 104.8, AML12 cytotox inactive and AML12 tox ATP inactive.
Screening COc1ccc(C)cc1NC(=O)C/C(C)=N/NC(=O)Cc1cccc2ccccc12 returned Lipid droplet 72, Platelet DG rel inactive, Lipid drop inh 70, AML12 cytotox inactive and AML12 tox ATP inactive.
For O=c1[nH]c(SCc2ccccc2F)nc2ccccc12 the results were STAT3 blocker inactive, Lipid droplet inactive, Platelet DG rel inactive, PPC-1+TRAIL kill inactive, STAT1 inh inactive and H9c2 TAG inh inactive.
CC(C)C#Cc1ccc2c(c1)O[C@@H](CN(C)S(=O)(=O)c1cn(C)cn1)[C@@H](C)CN([C@H](C)CO)S2(=O)=O was read as H9c2 TAG inh inactive.
`Cc1ccc(C(=O)NNc2ncnc3c2cnn3C)cc1` gave Lipid droplet inactive, Platelet DG rel inactive, PPC-1+TRAIL kill inactive and H9c2 TAG inh inactive.
Screening CC1(C(=O)Nc2ccc3c(c2)OCO3)Cc2c(-c3ccc4c(c3)OCO4)ccnc2O1 (stereo unspecified) returned H9c2 TAG inh inactive.
`CCOc1ccc(CCNC(=O)CSc2cc(=O)n(C)c3ccccc23)cc1OCC` gave STAT3 blocker inactive, Lipid droplet 97.7, Platelet DG rel inactive, PPC-1+TRAIL kill inactive, STAT1 inh inactive, Lipid drop inh 105.8, AML12 cytotox inactive and AML12 tox ATP inactive.
Screening COc1ccc(OC)c(S(=O)(=O)Nc2ccc3c(c2)OCCO3)c1 returned H9c2 TAG inh inactive.
CC(=O)Nc1ccc(-c2cn3ccsc3n2)cc1 was read as STAT3 blocker inactive, Lipid droplet inactive, Platelet DG rel inactive, PPC-1+TRAIL kill inactive, STAT1 inh inactive and H9c2 TAG inh inactive.
For Cc1ccc(NC(=O)c2cc(S(=O)(=O)N3CCc4ccccc43)cn2C)cc1 the results were Lipid droplet inactive and Platelet DG rel inactive.
For CCN(CC)S(=O)(=O)c1ccc(C(=O)NCc2ccc3[nH]c4c(c3c2)CCCC4)cc1 the results were STAT3 blocker inactive, Lipid droplet 85.4, Platelet DG rel inactive, PPC-1+TRAIL kill inactive, STAT1 inh inactive, H9c2 TAG inh inactive, Lipid drop inh 90.4, AML12 cytotox inactive and AML12 tox ATP inactive.
Screening Cc1nc(Cl)sc1C(=O)Nc1ccc(F)cc1 returned H9c2 TAG inh inactive.

Assay outcomes deposited in PubChem BioAssay by several laboratories.
